In ChEMBL document CHEMBL1137698, “Synthesis, spectral studies and in vitro antibacterial activity of steroidal thiosemicarbazone and their palladium (Pd (II)) complexes” (2009):
≈ marks a conversion by molar mass, not a printed value.

Experiments:
[1] = test system: Escherichia coli; assay: Antibacterial activity against Escherichia coli after 18 hrs by […]; format: functional
Method in brief: (§1)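 MIC by tube macrodilution. Test compounds dissolved in DMSO, serially diluted to final […]. Each tube received 24 h old inoculum, standard inoculum […]. Incubated 18 h at 37 °C. MIC read visually as the lowest concentration preventing visible growth.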

[2] = test system: Escherichia coli; assay: Antibacterial activity against Escherichia coli at 10 to 100 ug/mL after 18 hrs by disk diffusion method; format: functional
Method in brief: (§2)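 Disk diffusion. Bacteria were subcultured in BHI for 18 h at 37 °C, then suspended in saline to McFarland standard. The suspension was mixed with sterile antibiotic agar at 40 °C and poured into plates. Paper disks of 6.0 mm were placed on nutrient agar. DMSO stock was diluted to 10, 20, 25, 50 and 100 per mL and applied to the disks. A DMSO disk served as negative control. Inhibition zones in mm were read after 18 h at 36 °C.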

[3] = test system: Streptococcus pyogenes; assay: Antibacterial activity against Streptococcus pyogenes after 18 hrs by […]; format: functional; method in brief: as §1
[4] = test system: Staphylococcus aureus; assay: Antibacterial activity against Staphylococcus aureus after 18 hrs by […]; format: functional; method in brief: as §1
[5] = test system: Staphylococcus aureus; assay: Antibacterial activity against Staphylococcus aureus at 10 to 100 ug/mL after 18 hrs by disk diffusion method; format: functional; method in brief: as §2
[6] = test system: Salmonella typhimurium; assay: Antibacterial activity against Salmonella Typhimurium after 18 hrs by […]; format: functional, Salmonella enterica subsp. enterica serovar Typhimurium; conditions: Salmonella enterica; method in brief: as §1
[7] = test system: Streptococcus pyogenes; assay: Antibacterial activity against Streptococcus pyogenes at 10 to 100 ug/mL after 18 hrs by disk diffusion method; format: functional; method in brief: as §2
[8] = test system: Salmonella typhimurium; assay: Antibacterial activity against Salmonella Typhimurium at 10 to 100 ug/mL after 18 hrs by disk diffusion method; format: functional, Salmonella enterica subsp. enterica serovar Typhimurium; method in brief: as §2
[9] = test system: Staphylococcus aureus; assay: Antibacterial activity against Staphylococcus aureus at 30 ug after 18 hrs by disk diffusion method; format: functional; conditions: read-out: IZ
Method in brief: (§3)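 Amoxicillin […] disk, positive control in disk diffusion. Bacteria were subcultured in BHI for 18 h at 37 °C and suspended in saline to McFarland standard. Seeded antibiotic agar was poured into plates and 6.0 mm paper disks placed. Inhibition zone in mm was read after 18 h at 36 °C.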

[10] = test system: Streptococcus pyogenes; assay: Antibacterial activity against Streptococcus pyogenes at 30 ug after 18 hrs by disk diffusion method; format: functional; conditions: read-out: IZ; method in brief: as §3
[11] = test system: Escherichia coli; assay: Antibacterial activity against Escherichia coli at 30 ug after 18 hrs by disk diffusion method; format: functional; conditions: read-out: IZ; method in brief: as §3
[12] = test system: Salmonella typhimurium; assay: Antibacterial activity against Salmonella Typhimurium at 30 ug after 18 hrs by disk diffusion method; format: functional, Salmonella enterica subsp. enterica serovar Typhimurium; conditions: Salmonella enterica, read-out: IZ; method in brief: as §3

| MIC [1] | MIC [3] | MIC [4] | MIC [6] | Structure (SMILES) | inhibition zone (IZ) [2] | inhibition zone (IZ) [5] | inhibition zone (IZ) [7] | inhibition zone (IZ) [8] | zone of inhibition at 30 µg/disc [9] | zone of inhibition at 30 µg/disc [10] | zone of inhibition at 30 µg/disc [11] | zone of inhibition at 30 µg/disc [12] |
| --- | --- | --- | --- | --- | --- | --- | --- | --- | --- | --- | --- | --- |
| 128 µg/mL (≈ 234 µM) | 256 µg/mL (≈ 467 µM) | 256 µg/mL (≈ 467 µM) | 128 µg/mL (≈ 234 µM) | Cc1ccc(NC(=S)N/N=C2\CC[C@@]3(C)C(=CC[C@H]4[C@@H]5CC[C@H]([C@H](C)CCCC(C)C)[C@@]5(C)CC[C@@H]43)C2)cc1 | 10.2 mm | 12.6 mm | 11.5 mm | 10.2 mm | – | – | – | – |
| 128 µg/mL (≈ 234 µM) | 64 µg/mL (≈ 117 µM) | 64 µg/mL (≈ 117 µM) | 128 µg/mL (≈ 234 µM) | Cc1ccccc1NC(=S)N/N=C1\CC[C@@]2(C)C(=CC[C@H]3[C@@H]4CC[C@H]([C@H](C)CCCC(C)C)[C@@]4(C)CC[C@@H]32)C1 | 14.2 mm | 14.2 mm | 12.8 mm | 12.4 mm | – | – | – | – |
| 256 µg/mL (≈ 467 µM) | 128 µg/mL (≈ 234 µM) | 128 µg/mL (≈ 234 µM) | 128 µg/mL (≈ 234 µM) | Cc1cccc(NC(=S)N/N=C2\CC[C@@]3(C)C(=CC[C@H]4[C@@H]5CC[C@H]([C@H](C)CCCC(C)C)[C@@]5(C)CC[C@@H]43)C2)c1 | 11.2 mm | 12.4 mm | 10.6 mm | 10.6 mm | – | – | – | – |

| Structure (SMILES) | MIC [1] | MIC [3] | MIC [4] | MIC [6] | inhibition zone (IZ) [2] | inhibition zone (IZ) [5] | inhibition zone (IZ) [7] | inhibition zone (IZ) [8] | zone of inhibition at 30 µg/disc [9] | zone of inhibition at 30 µg/disc [10] | zone of inhibition at 30 µg/disc [11] | zone of inhibition at 30 µg/disc [12] |
| --- | --- | --- | --- | --- | --- | --- | --- | --- | --- | --- | --- | --- |
| CC1(C)S[C@@H]2[C@H](NC(=O)[C@H](N)c3ccc(O)cc3)C(=O)N2[C@H]1C(=O)O [AMOXICILLIN] | 32 µg/mL (≈ 87.6 µM) | 32 µg/mL (≈ 87.6 µM) | 32 µg/mL (≈ 87.6 µM) | 32 µg/mL (≈ 87.6 µM) | – | – | – | – | 21 mm | 22.2 mm | 20 mm | 25.2 mm |
